Shown are actives, neighbours in structure and some others; about 3% of the full set was active somewhere.
KCC2 mod: modulates chloride dependent transport by human KCC2 | Q9H2X9 | KCC2 cells, thallium flux FluoZin-2 fluorescence | B-score of Tl+ flux slope (higher = more flux/activation; lower = inhibition) at 10 µM | 190,000 tested, 2.2% active;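 active = thallium flux slope and its plate-corrected score both differing from the plate sample mean at a set confidence after two filtering rounds, in either direction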;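 also: slope of fluorescence scaled to starting intensity during 10 to 20 s after thallium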
ROMK mod: human ROMK K+ channel modulation, primary screen; P48048; Tet-inducible ROMK, thallium flux fluorescence; actives lie on both sides; B-score at 10 µM; 130,000 tested, 2% active; AID 1918;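 active = signal ratio slope over the read window, or its plate-corrected B-score, at least 3 SD from the plate mean, either direction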;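 also: B-score of the F/F0 ratio slope over 7 to 12 s after thallium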
PKD1 inh: PKD1 (human) kinase inhibition; Q15139; PKD1 kinase fluorescence polarization assay; inhibition, % (test concentration not listed); 200,000 tested, 0.056% active; AID 797; in the data active = inhibition above about 50%
Rad51 HR inh: Rad51 (human) homologous recombination inhibition | Q06609 | hRad51 DNA strand exchange, fluorescence dequenching | inhibition, % at 10 µM | 200,000 tested, 0.085% active | AID 1385;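 active = inhibition above 40% at the single screening dose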
Target sequence (Q06609 whole entry, looked up): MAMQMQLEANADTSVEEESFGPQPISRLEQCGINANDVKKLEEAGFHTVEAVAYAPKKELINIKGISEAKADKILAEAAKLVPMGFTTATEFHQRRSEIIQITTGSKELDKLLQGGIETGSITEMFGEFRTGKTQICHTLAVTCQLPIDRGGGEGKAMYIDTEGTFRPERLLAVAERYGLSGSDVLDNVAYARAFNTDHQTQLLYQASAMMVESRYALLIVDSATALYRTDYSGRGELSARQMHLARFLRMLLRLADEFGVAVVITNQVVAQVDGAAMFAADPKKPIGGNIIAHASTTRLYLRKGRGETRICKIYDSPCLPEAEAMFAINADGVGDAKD
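material = hRad51 filaments on single-stranded DNA | reagent = Donor/quencher-labelled 47-bp dsDNA substrate | compound = 10 µM final, single point | schedule = strand-exchange reaction 15 min at room temperature | measured by = fluorescein emission 520 nm, excitation 485 nm | read-out basis = % inhibition versus plate control and blank means | benchmarks = plate controls and plate blanks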
ROMK hit retest: retested hit modulating human ROMK potassium channel. shares compounds with ROMK mod. ROMK thallium flux, fluorescence ratio; active compounds read low. normalized thallium flux (F/F0 slope) at 10 µM. 3,000 tested, 54% active;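 active = Flux at 10 µM at least 3 SD below or above vehicle control mean in one or both replicates; inconclusive = no clear call, values can overlap the other calls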
Each line names hits and unclear results; the compound was inactive in the other large screens (follow-up assays come after a bar, where shown).

CN1C(=S)N(c2cccnc2)C(=O)/C1=C\c1ccc(N(C)C)cc1	ROMK mod -5.55 | ROMK hit retest 0.0415
N#Cc1nc(-c2ccc(Cl)cc2)oc1NCC1CCCO1 (stereo not given)	none
O=C1OC(/C=C/c2ccc(Cl)cc2Cl)=NC/1=C\c1cccs1	ROMK mod -2.94 | ROMK hit retest 0.059
O=C(NC(Cc1c[nH]c2ccccc12)C(=O)OCC(=O)c1cccc2ccccc12)c1cccs1 (stereo not given)	none (no result: ROMK mod)
Cc1c(CCOC(=O)CC23CC4CC(CC(C4)C2)C3)sc[n+]1CC(=O)c1ccccc1	ROMK mod -6.14 | ROMK hit retest 0.0467
Cc1ccc(C)c(N2CCN(S(=O)(=O)c3ccc4c(c3)CCC(=O)N4)CC2)c1	none (no result: KCC2 mod)
O=C(CCCSc1ccccc1)Nc1nc(-c2ccco2)c(-c2ccco2)s1	none
CC(C)CN(C(=O)CSc1nn(-c2ccc(Cl)cc2)c(=S)s1)C1CCS(=O)(=O)C1 (stereo not given)	none
CCOC(=O)c1cnc2c(c(C)nn2C)c1Oc1cc(Cl)cc(Cl)c1	none (no result: ROMK mod, PKD1 inh)
Cc1ccccc1OCC(=O)Nc1ccc2c(c1)OCO2	none (no result: Rad51 HR inh)
CCOC(=O)CSc1nc2c(sc(=S)n2-c2ccccc2OC)c(=O)n1Cc1ccco1	none (no result: ROMK mod) | ROMK hit retest 0.0486
CCn1c(SCC(=O)OC(C)C)nnc1-c1ccccc1OC	none
CCOC(=O)c1c(C)oc2c1c(C=NCc1ccccn1)c(O)c1ccccc12	none (no result: ROMK mod, Rad51 HR inh) | ROMK hit retest 0.064
Cc1nc2ccccn2c1-c1csc(NCc2ccco2)n1	none (no result: ROMK mod)
O=C(O)c1ccc(-c2nc(-c3cccc(C(F)(F)F)c3)cs2)cc1	ROMK mod 3.15 | ROMK hit retest inactive
CN1CCC(=NNC(=O)C(=O)Nc2ccccc2F)CC1	none
COc1cccc(-c2nnc(SCC(=O)Nc3cc(C)ccc3OC)n2N)c1	none (no result: ROMK mod) | ROMK hit retest inconclusive
S=c1[nH]nc(C2CCCCC2)n1/N=C/C(Cl)=C\c1ccccc1	none
CCOC(=O)N/N=C/c1ccccc1F	ROMK mod -14 (no result: Rad51 HR inh) | ROMK hit retest inactive
COC(=O)C1=C(N)OC2=C(C(=O)CC(C)(C)C2)C1c1cccnc1 (stereo not given)	ROMK mod 3.97 | ROMK hit retest inactive
O=C(CCl)Nc1nc(-c2ccco2)c(-c2ccco2)s1	ROMK mod -4.2 | ROMK hit retest 0.053
COc1cc(C2CC(=O)c3c([nH]c(C(=O)OCCOC(C)C)c3C)C2)cc(OC)c1OC (stereo not given)	none (no result: ROMK mod) | ROMK hit retest 0.0633
Cc1ccc(Cn2nnc3c(=O)[nH]c(C4CCN(S(=O)(=O)c5cc(C)ccc5C)CC4)nc32)cc1	none (no result: ROMK mod)
CC1(C)Cc2c(C#N)c(N3CCN(C(=O)c4ccccc4Cl)CC3)nc(-c3ccco3)c2CS1	ROMK mod -1.82 | ROMK hit retest inactive
CCCCC(=O)NC(=S)Nc1cccc(NC(=O)c2ccco2)c1	none (no result: ROMK mod)
CCN(CC)C(=O)C[n+]1cccc(C(N)=O)c1	none (no result: Rad51 HR inh)
CC(=O)Nc1ccccc1OCC(=O)N(Cc1ccccc1)C(C)C	none (no result: ROMK mod)
Cc1cc(NC(=O)CSc2ncccc2C(=O)O)no1	none
CC(C)C(c1nnnn1Cc1ccc(F)cc1)N1CCN(Cc2ccc3c(c2)OCO3)CC1 (stereo not given)	ROMK mod -2.34 (no result: KCC2 mod) | ROMK hit retest 0.0544
CCN(CC)S(=O)(=O)c1ccc(N2CCOCC2)c(NC(=O)C23CC4CC(CC(Cl)(C4)C2)C3)c1	ROMK mod -3.47 | ROMK hit retest 0.0608
Cc1ccc(OCCCCNC2CCCC(C)C2C)c(C)c1 (stereo not given)	none (no result: ROMK mod) | ROMK hit retest 0.0532
Cc1ccc(C)c(-c2csc(N)c2C(=O)OC(C)C)c1	ROMK mod 2.7 | ROMK hit retest inactive
CCOC(=O)c1c(NC(=S)NC(C)=O)sc(C)c1C	none
CCNC(=S)Nc1ccc(Cl)c(C(F)(F)F)c1	none
CC(=O)Nc1ccc(S(=O)(=O)N2CCN(c3cnn(C)c(=O)c3Cl)CC2)cc1	none
CC1=C/C(=C\C=C(C#N)C#N)N(C)c2ccccc21	ROMK mod -3.99 (no result: PKD1 inh, Rad51 HR inh) | ROMK hit retest 0.0414
CC(C)C(OC(=O)c1cccc(S(=O)(=O)NCC(F)(F)F)c1)C(=O)NC(N)=O (stereo not given)	none
CC1=CCC(/C=N\Nc2nnc3c(n2)[nH]c2ccccc23)CC1 (stereo not given)	none (no result: ROMK mod)
Cc1cccc(-c2csc(N)c2C(=O)OC(C)C)c1	none (no result: KCC2 mod)
COc1ccc2c(CC(=O)OCC(=O)Nc3sc4c(c3C#N)CCC(C)C4)coc2c1 (stereo not given)	none (no result: Rad51 HR inh)
COc1cc(C(C(=O)NC2CCCCC2)N(Cc2ccco2)C(=O)c2cnccn2)cc(OC)c1OC (stereo not given)	ROMK mod -13.4 | ROMK hit retest inactive
O=C1CC(N2CCN(Cc3ccc4c(c3)OCO4)CC2)C(=O)N1c1cccc2ccccc12 (stereo not given)	ROMK mod -3.09 | ROMK hit retest 0.0553

Screens deposited in PubChem by several laboratories.
